Measurements reported in ChEMBL document CHEMBL4138242, “Synthesis and antibacterial evaluation of novel cationic chalcone derivatives possessing broad spectrum antibacterial activity” (Eur J Med Chem, 2018).
Active and inactive are the calls of the source.

Legend:
Escherichia coli [1] = test: Antibacterial activity against drug-resistant NDM1 producing Escherichia coli clinical isolate EC-13-49 after 16 to 20 hrs by broth microdilution method; type: functional
Summary of the method: (§1)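 CLSI broth microdilution in Mueller-Hinton broth. A 4-6 h culture was diluted to about 10⁶ CFU/mL and mixed 1:1 with compound dilutions prepared at 256 to 0.5 µg/mL from aqueous stocks. Plates were incubated at 37 °C for 16-20 h and read visually for MIC. Each concentration was run in duplicate, and the experiment was repeated at least twice. Vancomycin and meropenem were comparators.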

Klebsiella pneumoniae [2] = test: Antibacterial activity against drug-resistant carbapenemase producing Klebsiella pneumoniae clinical isolate KP-13-45 after 16 to 20 hrs by broth microdilution method; type: functional; summary of the method: as §1
Staphylococcus aureus [3] = test: Antibacterial activity against methicillin-resistant Staphylococcus aureus clinical isolate 1207007 after 16 to 20 hrs by broth microdilution method; type: functional; summary of the method: as §1
Staphylococcus aureus [4] = test: Disruption of 24 hrs cultured Staphylococcus aureus ATCC 29213 biofilm assessed as decrease in cell viability in biofilm after 24 hrs by crystal violet staining-based assay; type: functional, organism-based
Staphylococcus aureus [5] = test: Bactericidal activity against Staphylococcus aureus ATCC 29213 preincubated with 50% sheep plasma at 512 ug/ml for 3 to 6 hrs followed by compound serial dilution and subsequent bacterial inoculation measured after 20 to 24 hrs; type: functional; conditions: read-out: MBC99.9
Summary of the method: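 Compound at 512 µg/mL in 50% water/50% sheep plasma, preincubated at 37 °C for 0, 3 or 6 h. Then serially diluted (256-4 µg/mL) and combined 50:150 µL with S. aureus at 10⁵ CFU/mL, 37 °C for 20-24 h. MBC determined by plating; three parallel samples.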

Klebsiella pneumoniae [6] = test: Antibacterial activity against drug-resistant carbapenemase producing Klebsiella pneumoniae clinical isolate KP-14-2 after 16 to 20 hrs by broth microdilution method; type: functional; summary of the method: as §1
Staphylococcus aureus [7] = test: Antibacterial activity against methicillin-resistant Staphylococcus aureus clinical isolate 1208143 after 16 to 20 hrs by broth microdilution method; type: functional; summary of the method: as §1
Escherichia coli [8] = test: Antibacterial activity against drug-resistant NDM1 producing Escherichia coli clinical isolate Ecl-14-58 after 16 to 20 hrs by broth microdilution method; type: functional; summary of the method: as §1
Staphylococcus aureus [9] = test: Antibacterial activity against methicillin-resistant Staphylococcus aureus clinical isolate 20130911034sau after 16 to 20 hrs by broth microdilution method; type: functional; summary of the method: as §1
Staphylococcus aureus [10] = test: Disruption of 24 hrs cultured Staphylococcus aureus ATCC 29213 biofilm assessed as cell viability in biofilm at 4 ug/ml after 24 hrs by crystal violet staining-based assay (reference value: 15.96 log10CFU/ml); type: functional
Klebsiella pneumoniae [11] = test: Antibacterial activity against drug-resistant carbapenemase producing Klebsiella pneumoniae clinical isolate KP-14-8 after 16 to 20 hrs by broth microdilution method; type: functional; summary of the method: as §1
Klebsiella pneumoniae [12] = test: Antibacterial activity against drug-resistant carbapenemase producing Klebsiella pneumoniae clinical isolate KP-13-55 after 16 to 20 hrs by broth microdilution method; type: functional; summary of the method: as §1
Escherichia coli [13] = test: Induction of cytoplasmic membrane depolarization in Escherichia coli ATCC 25922 at 10 to 20 ug/ml measured every 2 mins for 12 mins by DiSC35 dye-based fluorescence assay; type: functional, organism-based
Summary of the method: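 Mid-log cells (~10⁸ CFU/mL) were suspended in PBS (S. aureus) or HEPES/glucose/KCl with EDTA (E. coli). They were preloaded with DiSC3(5) for 30 min (S. aureus) or 40 min (E. coli), and baseline fluorescence was read for 8 min. Compound was added to 20 µg/mL final, and fluorescence (ex 622/em 670 nm) was read every 2 min for 12 min. Water served as control.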

Staphylococcus aureus [14] = test: Induction of inner membrane permeabilization in Staphylococcus aureus ATCC 29213 at 10 to 20 ug/ml measured every 2 mins for 12 mins by propidium iodide staining-based fluorescence assay; type: functional, organism-based
Summary of the method: (§2)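 Mid-log cells (~10⁸ CFU/mL) were suspended in PBS (S. aureus) or HEPES/glucose/KCl (E. coli). They were preincubated with propidium iodide for 30 min (S. aureus) or 40 min (E. coli), and baseline fluorescence was read for 8 min. Compound was added to 20 µg/mL final, and fluorescence (ex 535/em 617 nm) was read every 2 min for 12 min.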

Escherichia coli [15] = test: Antibacterial activity against drug-resistant NDM1 producing Escherichia coli clinical isolate 1460 after 16 to 20 hrs by broth microdilution method; type: functional; summary of the method: as §1
Klebsiella pneumoniae [16] = test: Antibacterial activity against drug-resistant carbapenemase producing Klebsiella pneumoniae clinical isolate KP-14-5 after 16 to 20 hrs by broth microdilution method; type: functional; summary of the method: as §1
Staphylococcus aureus [17] = test: Bactericidal activity against Staphylococcus aureus ATCC 29213 after 20 to 24 hrs; type: functional; conditions: read-out: MBC99.9
Summary of the method: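 MBC: wells showing little or no turbidity in the broth microdilution MIC assay were plated (20 µL) on agar and incubated 20-24 h at 37 °C. MBC is the lowest concentration giving no colonies.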

Klebsiella pneumoniae [18] = test: Antibacterial activity against drug-resistant carbapenemase producing Klebsiella pneumoniae clinical isolate KP-13-54 after 16 to 20 hrs by broth microdilution method; type: functional; summary of the method: as §1
Escherichia coli [19] = test: Antibacterial activity against drug-resistant NDM1 producing Escherichia coli clinical isolate Ecl-13-62 after 16 to 20 hrs by broth microdilution method; type: functional; summary of the method: as §1
Staphylococcus aureus [20] = test: Antibacterial activity against Staphylococcus aureus ATCC 29213 at sub MIC after 20 passages; type: functional, organism-based
Summary of the method: (§3)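 The MIC was first measured by broth microdilution. Cells grown at MIC/2 were then carried into a fresh MIC assay after each 24 h, repeated over 20 serial passages. Norfloxacin (S. aureus) and colistin (E. coli) served as control antibiotics. Resistance was defined as a >4-fold rise over the original MIC.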

Escherichia coli [21] = test: Antibacterial activity against drug-resistant NDM1 producing Escherichia coli clinical isolate KP-13-58 after 16 to 20 hrs by broth microdilution method; type: functional; summary of the method: as §1
Klebsiella pneumoniae [22] = test: Antibacterial activity against drug-resistant carbapenemase producing Klebsiella pneumoniae clinical isolate KP-14-3 after 16 to 20 hrs by broth microdilution method; type: functional; summary of the method: as §1
Escherichia coli [23] = test: Induction of inner membrane permeabilization in Escherichia coli ATCC 25922 at 10 to 20 ug/ml measured every 2 mins for 12 mins by propidium iodide staining-based fluorescence assay; type: functional, organism-based; summary of the method: as §2
Escherichia coli [24] = test: Antibacterial activity against Escherichia coli ATCC 25922 at sub MIC after 20 passages; type: functional, organism-based; summary of the method: as §3
Staphylococcus aureus [25] = test: Disruption of 24 hrs cultured Staphylococcus aureus ATCC 29213 biofilm assessed as cell viability in biofilm at 32 ug/ml after 24 hrs by crystal violet staining-based assay (reference value: 15.96 log10CFU/ml); type: functional
Escherichia coli [26] = test: Antibacterial activity against drug-resistant NDM1 producing Escherichia coli clinical isolate Ecl-14-59 after 16 to 20 hrs by broth microdilution method; type: functional; summary of the method: as §1
Escherichia coli [27] = test: Antibacterial activity against drug-resistant NDM1 producing Escherichia coli clinical isolate CF-15-61 after 16 to 20 hrs by broth microdilution method; type: functional; summary of the method: as §1
Staphylococcus aureus [28] = test: Antibacterial activity against Staphylococcus aureus ATCC 29213 after 16 to 20 hrs by broth microdilution method; type: functional
Summary of the method: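 Broth microdilution per CLSI. Bacteria grown 4-6 h (about 10⁸ CFU/mL), then diluted to about 10⁶ CFU/mL. Medium: Mueller-Hinton broth, except Luria-Bertani broth for E. coli. Compounds in sterile water, twofold series 256-0.5 µg/mL, mixed 1:1 with inoculum, 37 °C for 16-20 h. MIC is the lowest concentration without visible growth. Duplicate wells; experiment repeated at least twice.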

CCCCCCCC[N+](C)(C)CC(=O)Nc1ccc(C(=O)/C=C/c2ccccc2F)cc1.[Cl-]
MIC (Escherichia coli [1]): 4 µg/mL | MIC (Klebsiella pneumoniae [2]): 4 µg/mL | MIC (Staphylococcus aureus [3]): 0.25 µg/mL | Activity (Staphylococcus aureus [4]): Dose-dependent effect | MBC (Staphylococcus aureus [5]): 16 µg/mL | MIC (Klebsiella pneumoniae [6]): 16 µg/mL | MIC (Staphylococcus aureus [7]): 1 µg/mL | MIC (Escherichia coli [8]): 4 µg/mL | MIC (Staphylococcus aureus [9]): 0.5 µg/mL | Activity (Staphylococcus aureus [10]): 12.93 log10CFU/ml | MIC (Klebsiella pneumoniae [11]): 4 µg/mL | MIC (Klebsiella pneumoniae [12]): 16 µg/mL | Activity (Escherichia coli [13]): Active | Activity (Staphylococcus aureus [14]): Active | MIC (Escherichia coli [15]): 4 µg/mL | MIC (Klebsiella pneumoniae [16]): 4 µg/mL | MBC (Staphylococcus aureus [17]): 8 µg/mL | MIC (Klebsiella pneumoniae [18]): 4 µg/mL | MIC (Escherichia coli [19]): 4 µg/mL | Activity (Staphylococcus aureus [20]): Active | MIC (Escherichia coli [21]): 1 µg/mL | MIC (Klebsiella pneumoniae [22]): 8 µg/mL | Activity (Escherichia coli [23]): Active | Activity (Escherichia coli [24]): Active | Activity (Staphylococcus aureus [25]): 9.59 log10CFU/ml | MIC (Escherichia coli [26]): 16 µg/mL | MIC (Escherichia coli [27]): 4 µg/mL | MIC (Staphylococcus aureus [28]): 0.5 µg/mL
